This passage reports IC50 and inhibition results from ChEMBL document CHEMBL1765005, “Small molecule antagonists of the urokinase (uPA): urokinase receptor (uPAR) interaction with high reported potencies show only weak effects in cell-based competition assays employing the native uPAR ligand” (Bioorg Med Chem, 2011).

Calls of active or inactive are those of the source. The rule behind the calls is not given here. Residues, ends and D or L forms follow the SMILES beside them.

Format in all cases: cell-based
In test [1] the target is T1, Urokinase-type plasminogen activator/surface receptor (Homo sapiens, UniProt P00749+Q03405). In words: Inhibition of [125I]-labelled urokinase-type plasminogen activator binding to uPAR in human DU-145 cells by radioligand competition binding assay. On the technique in general: Loss of bound radioactivity is the signal in a displacement assay; it reports binding, not function.

Test [2] concerns the target T1, Urokinase-type plasminogen activator/surface receptor. In words: Inhibition of high molecular weight fluorescent labelled urokinase-type plasminogen activator binding to uPAR in PMA-stimulated human U937 cells at 100 uM preincubated for 30 mins by flow cytometry. To be noted: U-937. A digest of the protocol:
(§1)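 U-937 cells were stimulated with 100 nM PMA (final) for 7–8 h at 37 °C, then resuspended at 1 × 10⁶ cells/mL in cold PBS (1 mM CaCl₂, MgCl₂) with 0.1% BSA, pH 7.4. Cells were pre-incubated with antagonist on ice for 30 min, then given 40 nM Alexa-488-HMW-uPA. After washing, cell fluorescence was read by dual-colour flow cytometry as % of the no-compound control; mean ± SD, n = 3.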
On the technique in general: In flow cytometry, cells or beads pass a laser one at a time.

Test [3] shares this target. In words: Inhibition of high molecular weight fluorescent labelled urokinase-type plasminogen activator binding to uPAR in PMA-stimulated human U937 cells at 10 uM preincubated for 30 mins by flow cytometry. To be noted: U-937. The method, boiled down:
as §1

Test [4] has the same target. The test is described as follows: Inhibition of high molecular weight fluorescent labelled urokinase-type plasminogen activator binding to uPAR in PMA-stimulated human U937 cells at 10 nM preincubated for 30 mins by flow cytometry. To be noted: U-937. A digest of the protocol:
as §1

The target is the same in test [5]. The test is described as follows: Inhibition of high molecular weight fluorescent labelled urokinase-type plasminogen activator binding to uPAR in PMA-stimulated human U937 cells at 100 nM preincubated for 30 mins by flow cytometry. To be noted: U-937. The method, boiled down:
as §1

As usually defined, the IC50 is the midpoint of a concentration-inhibition curve. A lower IC50 goes with greater potency. For orientation: inhibition means the share of the control response that was lost under treatment. For `CC(=O)N[C@@H](Cc1c[nH]c2ccccc12)C(=O)Nc1cccc(-c2ccc(C(=O)N[C@@H](Cc3ccccc3)C(=O)O)cc2)c1`, in test [1], the IC50 stood at 0.8 nM. For the same molecule, the inhibition entry in test [2] and in test [3] was “inactive” throughout.

Turning to `C#CCNCC(=O)N(CC(=O)N(CC(N)=O)CC(=O)NC(c1ccc(OC)cc1)c1ccc(OC)cc1)c1ccc2ccccc2c1`, the inhibition in test [2] is 50%; in test [3], 60%.

Consider `N=C(N)NCCC[C@H](NC(=O)CNC(=O)[C@@H](N)CCC(=O)O)C(=O)CCl` (HELM PEPTIDE1{E.G.R.[ClC[*:1]]}$$$$V2.0), for which the results for the inhibition in test [4] and in test [5] were 80% and 90%, respectively.
